Measured values reported in ChEMBL document CHEMBL4699478, “7-Azaindolequinuclidinones (7-AIQD): A novel class of cannabinoid 1 (CB1) and cannabinoid 2 (CB2) receptor ligands” (Bioorg Med Chem Lett, 2020).
Calls of active or inactive are those of the source. The calls are words filed in the database; no cut-off is given here.

Legend:
[1] = biological target: T1, Cannabinoid receptor 2 (Homo sapiens, UniProt P34972); assay: Inverse agonist activity at human CB2 receptor expressed in CHO cell membrane assessed as reduction in GTPgammaS binding at 10 uM by [35S]GTP-gammaS binding assay; format: functional, cell membranes
T1 sequence (P34972 whole entry): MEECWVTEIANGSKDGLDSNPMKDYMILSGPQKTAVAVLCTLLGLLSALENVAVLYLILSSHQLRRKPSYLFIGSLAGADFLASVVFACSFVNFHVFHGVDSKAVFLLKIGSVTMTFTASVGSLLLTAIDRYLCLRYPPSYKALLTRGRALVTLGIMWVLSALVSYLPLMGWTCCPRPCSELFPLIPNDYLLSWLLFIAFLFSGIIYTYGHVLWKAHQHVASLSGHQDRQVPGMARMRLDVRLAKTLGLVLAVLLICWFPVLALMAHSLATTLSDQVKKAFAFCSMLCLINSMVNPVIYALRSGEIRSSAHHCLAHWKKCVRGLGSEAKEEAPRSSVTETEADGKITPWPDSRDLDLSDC
Procedure, shortened: (§1)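 [35S]GTPγS binding in CHO-hCB1 membranes (hCB1R) or CHO-hCB2 membranes (hCB2R). A single 10 μM concentration of ligand was tested for change in [35S]GTPγS binding relative to basal. Agonism was read as a rise above basal, inverse agonism as a fall below basal, and neutral activity as no significant change.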

[2] = biological target: T2, Cannabinoid receptor 1 (Homo sapiens, UniProt P21554); assay: Displacement of [3H]CP-55940 from CB1 receptor (unknown origin) by competitive binding assay
T2 sequence (P21554 whole entry): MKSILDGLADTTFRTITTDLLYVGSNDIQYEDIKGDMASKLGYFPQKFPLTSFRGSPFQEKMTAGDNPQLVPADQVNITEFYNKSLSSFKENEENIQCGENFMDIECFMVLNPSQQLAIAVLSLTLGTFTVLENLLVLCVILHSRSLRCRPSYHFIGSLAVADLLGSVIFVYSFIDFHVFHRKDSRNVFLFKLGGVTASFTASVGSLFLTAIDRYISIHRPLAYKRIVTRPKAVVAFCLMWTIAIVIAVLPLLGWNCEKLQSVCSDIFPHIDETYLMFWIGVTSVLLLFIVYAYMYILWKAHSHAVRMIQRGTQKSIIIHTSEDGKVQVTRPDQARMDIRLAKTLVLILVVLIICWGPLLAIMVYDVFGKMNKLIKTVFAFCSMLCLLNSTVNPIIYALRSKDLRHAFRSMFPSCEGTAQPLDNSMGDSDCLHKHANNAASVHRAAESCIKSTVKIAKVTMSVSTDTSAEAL

[3] = biological target: T1, Cannabinoid receptor 2; assay: Displacement of [3H]CP-55940 from CB2 receptor (unknown origin) by competitive binding assay
[4] = species on record: Homo sapiens; assay: Selectivity index, ratio of Ki for CB1 receptor (unknown origin) to Ki for CB2 receptor (unknown origin) by competitive binding assay
[5] = biological target: T1, Cannabinoid receptor 2; assay: Displacement of [3H]CP-55940 from CB2 receptor (unknown origin) at 1 uM by competitive binding assay
[6] = biological target: T2, Cannabinoid receptor 1; assay: Displacement of [3H]CP-55940 from CB1 receptor (unknown origin) at 1 uM by competitive binding assay
[7] = biological target: T1, Cannabinoid receptor 2; assay: Agonist activity at human CB2 receptor expressed in CHO cell membrane assessed as increase in GTPgammaS binding at 10 uM by [35S]GTP-gammaS binding assay; format: functional, cell membranes; procedure, shortened: as §1
[8] = biological target: T2, Cannabinoid receptor 1; assay: Agonist activity at human CB1 receptor expressed in CHO cell membrane assessed as increase in GTPgammaS binding at 10 uM by [35S]GTP-gammaS binding assay; format: functional, cell membranes; procedure, shortened: as §1
[9] = biological target: T2, Cannabinoid receptor 1; assay: Neutral antagonist activity at human CB1 receptor expressed in CHO cell membrane at 10 uM by [35S]GTP-gammaS binding assay; format: cell membranes; conditions: filed as antagonist; procedure, shortened: as §1
[10] = biological target: T2, Cannabinoid receptor 1; assay: Inverse agonist activity at human CB1 receptor expressed in CHO cell membrane assessed as reduction in GTPgammaS binding at 10 uM by [35S]GTP-gammaS binding assay; format: functional, cell membranes; procedure, shortened: as §1
[11] = biological target: T1, Cannabinoid receptor 2; assay: Neutral antagonist activity at human CB2 receptor expressed in CHO cell membrane at 10 uM by [35S]GTP-gammaS binding assay; format: cell membranes; conditions: filed as antagonist; procedure, shortened: as §1
[12] = biological target: T2, Cannabinoid receptor 1; assay: Binding affinity to human CB1 receptor expressed in CHO cell membrane at 10 uM by [35S]GTP-gammaS binding assay; format: cell membranes; procedure, shortened: as §1
[13] = biological target: T1, Cannabinoid receptor 2; assay: Binding affinity to human CB2 receptor expressed in CHO cell membrane at 10 uM by [35S]GTP-gammaS binding assay; format: cell membranes; procedure, shortened: as §1

SMILES | Ki [2] | Ki [3] | Ratio Ki [4] | inhibition [6] | inhibition [5] | other results
COc1ccc(C(=O)c2c(C)n(CCN3CCOCC3)c3cc(I)ccc23)cc1 | – | – | – | – | – | Activity ([1]; filed as inverse agonist): Active
O=C1/C(=C/c2cn(Cc3ccccc3)c3ncccc23)N2CCC1CC2 | 2.9 µM | 0.11 µM | 26.3 | 15.1% | – | inhibition ([5]; filed as antagonist): 79.9%; Activity [7]: inactive; Activity [8]: inactive; Activity [9]: Active; Activity [10]: inactive; Activity [11]: Active; Activity [1]: inactive
O=C1/C(=C/c2cn(CCN3CCCC3)c3ncccc23)N2CCC1CC2 | – | – | – | 39.4% | 56.6% | –
OC1/C(=C/c2cn(Cc3ccccc3)c3ncccc23)N2CCC1CC2 (racemic) | – | – | – | 0% | 0% | –
N#Cc1ccc(Cn2cc(/C=C3/C(=O)C4CCN3CC4)c3cccnc32)cc1 | – | – | – | 55.7% | 64.1% | –
OC1/C(=C/c2cn(Cc3ccc(Cl)cc3)c3ncccc23)N2CCC1CC2 (racemic) | – | – | – | 58.2% | 58.5% | –
O=C1/C(=C/c2cn(Cc3ccc(Cl)cc3)c3ncccc23)N2CCC1CC2 | 0.704 µM | 0.115 µM | 6.1 | – | – | inhibition ([5]; filed as inverse agonist): 74.8%; inhibition ([6]; filed as inverse agonist): 68.9%; Activity ([10]; filed as inverse agonist): Active; Activity ([1]; filed as inverse agonist): Active
O=C1/C(=C/c2cn(Cc3ccc(F)cc3)c3ncccc23)N2CCC1CC2 | 0.218 µM | 0.0237 µM | 9.2 | 87.6% | 100% | Activity [12]: Active; Activity [13]: Active
COc1ccc(Cn2cc(/C=C3/C(=O)C4CCN3CC4)c3cccnc32)cc1 | – | – | – | 22.4% | 27.5% | –
O=C1/C(=C/c2cn(Cc3ccc(Br)cc3)c3ncccc23)N2CCC1CC2 | 1.11 µM | 0.625 µM | 1.8 | – | – | inhibition ([5]; filed as antagonist): 67.6%; inhibition ([6]; filed as inverse agonist): 74.2%; Activity ([10]; filed as inverse agonist): Active; Activity [11]: Active
O=C1/C(=C/c2cn(CCN3CCOCC3)c3ncccc23)N2CCC1CC2 | – | – | – | 0% | 7.92% | –
O=C1/C(=C/c2cn(Cc3cccc(C(F)(F)F)c3)c3ncccc23)N2CCC1CC2 | – | – | – | 42.5% | 56.7% | –
Cc1c(C(=O)NN2CCCCC2)nn(-c2ccc(Cl)cc2Cl)c1-c1ccc(I)cc1 | – | – | – | – | – | Activity ([10]; filed as inverse agonist): Active
